Source: PubChem BioAssay
ALR H2O2 inh: human ALR oxidase inhibition via reduced H2O2 | hit rate 3.8% among 290,000 | inhibition, % (concentration not given with the values) | P55789 | purified ALR, DTT oxidation, H2O2 HRP-luminol luminescence | AID 485317;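 active = mean replicate inhibition above about 79%, with every replicate also reaching it, limit read from the data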
Target sequence (P55789 whole entry, looked up): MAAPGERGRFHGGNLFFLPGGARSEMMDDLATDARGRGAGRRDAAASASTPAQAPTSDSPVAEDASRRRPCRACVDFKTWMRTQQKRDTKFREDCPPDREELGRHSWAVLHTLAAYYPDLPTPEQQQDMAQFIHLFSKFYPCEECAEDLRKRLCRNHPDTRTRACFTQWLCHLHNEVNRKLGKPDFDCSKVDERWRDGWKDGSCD
PfM18AAP inh: PfM18AAP enzyme inhibition | inhibition, % at 7.35 µM | hit rate 1.2% among 290,000 | recombinant PfM18AAP, H-Glu-NHMec fluorogenic cleavage | AID 1822;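 active = inhibition above the campaign mean inhibition over all tested compounds plus 3 SD, cut at about 28% in these data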
core dimer inh: HCV core protein dimerization inhibition. TR-FRET GST/Flag-core106 dimerization, 1536-well. inhibition, % at 5 µM. hit rate 0.33% among 300,000. AID 1899;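 active = inhibition above the mean of all tested compounds plus 3 SD, set per screening campaign, cut at about 45% in these data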
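System – GST-tagged and Flag-tagged HCV core protein residues 1-106 · Repeats – one well for each compound · Technique – TR-FRET 671 and 617 nm emission · Doses – one concentration, 5 µM, in 0.5% DMSO · Times – 4 h, 22.5 °C incubation · Also added – Eu donor and XL665 acceptor anti-tag antibodies · Measure – percent inhibition of core106 dimerization signal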
EBNA-1 inh: blocks EBNA-1 binding to DNA; EBNA-1 DNA binding, fluorescence polarization; inhibition, % at 14.8 µM; hit rate 0.34% among 300,000; in the data active = inhibition above about 28%
ZTA DNA inh: blocks Epstein-Barr virus ZTA, an EBNA-1 counter-screen; ZTA-DNA binding, fluorescence polarization; inhibition, % at 11 µM; AID 2234; P03206; hit rate 0.15% among 320,000; in the data active = inhibition above about 33%
Target sequence (P03206 whole entry, looked up): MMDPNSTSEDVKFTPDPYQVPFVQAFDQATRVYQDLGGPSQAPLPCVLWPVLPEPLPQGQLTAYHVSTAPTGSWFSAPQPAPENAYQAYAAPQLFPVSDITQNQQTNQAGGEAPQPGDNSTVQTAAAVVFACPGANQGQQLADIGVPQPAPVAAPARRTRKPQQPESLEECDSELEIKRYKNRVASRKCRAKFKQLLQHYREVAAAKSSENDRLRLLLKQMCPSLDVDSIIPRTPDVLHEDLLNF
HCV NS3 hel inh: inhibitors of Hepatitis C virus NS3 helicase; NS3 helicase DNA unwinding, Cy5 molecular beacon fluorescence; AID 1800; hit rate 0.56% among 290,000; inhibition, % at 10.9 µM;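 active = inhibition above the mean of all tested compounds plus 3 SD, set per campaign, cut at about 35% in these data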
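Compound dosing – single dose, 10.9 µM nominal final, DMSO 0.8% final · System – NS3 helicase fragment of HCV · Buffer or medium – MOPS pH 6.5, MgCl2, DTT, Tween20, BSA · Signal – Cy5 beacon fluorescence read at start and 1 h · Also added – annealed dual-labelled DNA beacon duplex, ATP-started · Schedule – 1 h at 25 °C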
Large screens that a line does not name were inactive. The list is not random: actives were taken first. Their share in the collection is about 5.2%.

Cc1cc(C(=O)NC2CCCN(Cc3ccc(Cl)cc3)C2)c(C)o1 (stereo not drawn)	none
CCOc1cc(CNc2ccc3[nH]c(=O)[nH]c3c2)ccc1OCC(=O)NC(C)(C)C	ALR H2O2 inh 91.3
O=C(CNc1cccc(S(=O)(=O)N2CCCC2)c1)Nc1cccc(C(F)(F)F)c1	none (no result: PfM18AAP inh, core dimer inh, EBNA-1 inh, ZTA DNA inh, HCV NS3 hel inh)
Cc1nc2c(C)cccc2cc1C(=O)N/N=C/c1ccc(O)cc1	ALR H2O2 inh 99.4
O=C(O)c1ccccc1NS(=O)(=O)c1ccc(NNC(=S)Nc2ccc(OC(F)F)cc2)c([N+](=O)[O-])c1	PfM18AAP inh 43.8 (no result: ALR H2O2 inh, core dimer inh, EBNA-1 inh, ZTA DNA inh)
Cc1cccc(C(=O)Nc2ccc(O)cc2)c1	ALR H2O2 inh 99
COc1ccc(C2(C)NC(=O)N(CC(=O)Nc3ccc(Br)c(C)c3)C2=O)cc1OC (stereo not drawn)	none
CCOc1ccc(N(C)S(=O)(=O)c2ccc(C)c(C(=O)N3CCN(Cc4ccc5c(c4)OCO5)CC3)c2)cc1	none (no result: PfM18AAP inh, core dimer inh, EBNA-1 inh, ZTA DNA inh, HCV NS3 hel inh)
C(=N\N(c1ccccc1)c1ccccc1)/c1ccc2c(c1)OCO2	none
COc1ccc(C)cc1NCc1cccc(OC)c1OC	none
CCn1c(CN2CCCCCC2=O)nnc1SCc1cnc(-c2ccccc2)s1	ALR H2O2 inh 99
COc1cc(C2C3=C(CCCC3=O)Nc3[nH]n(-c4ccccc4)c(=O)c32)ccc1O (stereo not drawn)	ALR H2O2 inh 99.9
CCc1cc2c3c(c1)C(C)CC(C)(C)N3C(=O)/C2=C1\SC(=O)NC1=O (stereo not drawn)	ALR H2O2 inh 97
COC(=O)c1c(NC(=O)CN2CCN(Cc3ccc4c(c3)OCO4)CC2)sc(C)c1C	ALR H2O2 inh 97
NC(=O)c1c(NC(=O)C2c3ccccc3Oc3ccccc32)sc2c1CCCCC2	core dimer inh 50
Cc1ccc(CN2CCSc3ccc(C(=O)NCCCN4CCN(C)CC4)cc32)cc1	ALR H2O2 inh 98.5
Cc1ccc(CN2CCN(/N=C/c3ccc(C(=O)O)cc3)CC2)cc1	none
Cc1nn(CC(=O)NNC(=S)Nc2ccccc2)c(C)c1[N+](=O)[O-]	ALR H2O2 inh 79.8
COc1ccc(N2CCN(C3CCCN(C(=O)c4cccc(C)n4)C3)CC2)cc1 (stereo not drawn)	none
Cc1noc2c1C(c1ccc(N(C)C)cc1)C1=C(CC(C)(C)CC1=O)N2 (stereo not drawn)	ALR H2O2 inh 98
S=c1[nH]nc(Nc2cccc3ccccc23)s1	ALR H2O2 inh 97
Cc1ccc(NC(=O)c2cccc(S(=O)(=O)N3CCN(c4ccccc4)CC3)c2)nc1	none (no result: ALR H2O2 inh, PfM18AAP inh, HCV NS3 hel inh)
CC1(C)CC(=O)C2=C(C1)Nc1ccccc1NC2c1ccc2c(c1)OCO2 (stereo not drawn)	ALR H2O2 inh 99
COCC(=O)n1nc(NCc2ccc(OC)cc2)nc1NCc1ccc(OC)cc1	PfM18AAP inh 28
O=C(COc1ccc(Cl)cc1)NN=C1CCCCCCC1	none
CC(=O)c1cccc(-n2c(CCC(=O)O)ccc2-c2cccs2)c1	ALR H2O2 inh 89
CC(C)(C)OC(=O)CN1C(=O)S/C(=C\c2ccc(-c3cccc(C(=O)O)c3)o2)C1=O	ALR H2O2 inh 96.6
O=C(CSc1nc2ccccc2o1)Nc1nc(-c2ccccc2)cs1	ALR H2O2 inh 99
O=C(C1=C(O)C(=O)N(c2ccccc2)C1c1ccc([N+](=O)[O-])cc1)c1cccs1 (stereo not drawn)	ALR H2O2 inh 89
O=C1c2ccccc2C(Nc2ccc3c(c2)OCO3)N1Cc1ccco1 (stereo not drawn)	ALR H2O2 inh 99
O=C1Nc2ccccc2N(O)N1c1cc(-c2ccccc2Cl)no1	none
COc1ccc(N2CCN(C(=O)CCn3nnc4ccccc43)CC2)cc1	ALR H2O2 inh 90
CNC(=S)/N=C(\Nc1ccc(C)cc1)c1ccccc1	PfM18AAP inh 30 (no result: ALR H2O2 inh)
Cc1ccc(N=Cc2nc(-c3ccc(C)cc3)oc2O)cc1	none (no result: ALR H2O2 inh, core dimer inh, EBNA-1 inh, ZTA DNA inh)
Cc1cccc(Oc2ccc(NC(=O)c3ccccc3C(=O)O)cc2)c1	ALR H2O2 inh 98.1
Cc1ccc2nc(Cl)c(C3CC(c4ccco4)=NN3C(=O)CCCC(=O)O)cc2c1 (stereo not drawn)	none (no result: ALR H2O2 inh)
COc1ccc(S(=O)(=O)Nc2cc(Sc3ncn[nH]3)c(O)cc2C)cc1	ALR H2O2 inh 98 (no result: PfM18AAP inh, core dimer inh, EBNA-1 inh, ZTA DNA inh, HCV NS3 hel inh)
CN1C(=O)N(C)C2(c3ccccc3)Nn3c(s/c(=C/c4ccccc4F)c3=O)=NC12c1ccccc1 (stereo not drawn)	none (no result: ALR H2O2 inh)
COc1ccccc1C(=O)NCCC(=O)Nc1ccc(S(=O)(=O)N2CCC(C)CC2)cc1	none (no result: PfM18AAP inh, core dimer inh, EBNA-1 inh, HCV NS3 hel inh)
COC(=O)C1=C(C)Nc2[nH]c(=S)[nH]c(=O)c2C1c1ccc(O)cc1 (stereo not drawn)	none
